Test results from ChEMBL document CHEMBL3407470, “Synthesis, biological evaluation and 3D-QSAR studies of novel 5-phenyl-1H-pyrazol cinnamamide derivatives as novel antitubulin agents” (Eur J Med Chem, 2015).

biological target: Tubulin (Bos taurus, UniProt Q6B856+Q862L2+Q862F3); assay: Inhibition of bovine brain tubulin polymerization incubated for 20 mins by spectrophotometry; details: not given

| Structure (SMILES) | IC50 | pIC50 |
| --- | --- | --- |
| Cc1ccc(-c2cc(NC(=O)/C=C/c3ccc(Br)cc3)n[nH]2)cc1 | 2550 nM | 5.593 |
| Cc1ccc(/C=C/C(=O)Nc2cc(-c3ccc(C)cc3)[nH]n2)cc1 | 3360 nM | 5.474 |
| O=C(/C=C\c1ccc(F)cc1)Nc1cc(-c2ccc(Br)cc2)[nH]n1 | 1780 nM | 5.75 |
| COc1ccc(/C=C\C(=O)Nc2cc(-c3ccccc3)[nH]n2)cc1 | 1640 nM | 5.785 |
| O=C(/C=C\c1ccc(C(F)(F)F)cc1)Nc1cc(-c2ccccc2)[nH]n1 | 1340 nM | 5.873 |
| Cc1ccc(-c2cc(NC(=O)/C=C/c3ccc([N+](=O)[O-])cc3)n[nH]2)cc1 | 1620 nM | 5.79 |
| O=C(/C=C/c1ccc(Cl)cc1)Nc1cc(-c2ccc(Br)cc2)[nH]n1 | 1950 nM | 5.71 |
| Cc1ccc(/C=C/C(=O)Nc2cc(-c3ccc(Br)cc3)[nH]n2)cc1 | 2760 nM | 5.56 |
| O=C(/C=C/c1ccc([N+](=O)[O-])cc1)Nc1cc(-c2ccccc2)[nH]n1 | 1560 nM | 5.807 |
| Cc1ccc(-c2cc(NC(=O)/C=C/c3ccccc3)n[nH]2)cc1 | 3120 nM | 5.506 |
| O=C(/C=C/c1ccccc1)Nc1cc(-c2ccccc2)[nH]n1 | 2840 nM | 5.547 |

tested on: MCF7; assay: Induction of cell cycle arrest in human MCF7 cells assessed as accumulation at S phase after 24 hrs by flow cytometry (reference value: 14.58%); assay type: functional; details: not given
How it was run: (§1)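 MCF-7 cells exposed 24 h to the compound at 1 and 2 μg/mL. Phase distribution (G0/G1, S, G2/M) was measured by flow cytometry and reported as percentage of cells in each phase.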

| Structure (SMILES) | Activity |
| --- | --- |
| COc1cc2c(c(OC)c1OC)-c1ccc(OC)c(=O)cc1[C@@H](NC(C)=O)CC2 [COLCHICINE] | 12.44% |

tested on: MCF7; assay: Induction of cell cycle arrest in human MCF7 cells assessed as accumulation at G2/M phase after 24 hrs by flow cytometry (reference value: 25.67%); assay type: functional; details: not given; how it was run: as §1

| Structure (SMILES) | Activity |
| --- | --- |
| COc1cc2c(c(OC)c1OC)-c1ccc(OC)c(=O)cc1[C@@H](NC(C)=O)CC2 [COLCHICINE] | 80.62% |

tested on: MCF7; assay: Antiproliferative activity against human MCF7 cells after 48 hrs by MTT assay; assay type: functional, cell-based; details: MCF7, 48 h
How it was run: (§2)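 Cells grown to log phase in RPMI 1640 with 10% FBS, seeded at 2×10^4 cells/mL and allowed 24 h at 37 °C, 5% CO₂ before treatment. Compounds at pre-set concentrations, colchicine and CA-4 as references, exposed 48 h. MTT added (2.5 mg/mL in PBS) for 4 h, then SDS/isobutyl alcohol/HCl extraction overnight; OD at 570 nm. Triplicate wells per concentration; values averaged from at least three separate runs.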

| Structure (SMILES) | IC50 |
| --- | --- |
| COc1ccc(/C=C\c2cc(OC)c(OC)c(OC)c2)cc1O [COMBRETASTATIN A4] | 210 nM |
| Cc1ccc(-c2cc(NC(=O)/C=C/c3ccc(Br)cc3)n[nH]2)cc1 | 1370 nM |
| Cc1ccc(/C=C/C(=O)Nc2cc(-c3ccc(C)cc3)[nH]n2)cc1 | 1720 nM |
| COc1cc2c(c(OC)c1OC)-c1ccc(OC)c(=O)cc1[C@@H](NC(C)=O)CC2 [COLCHICINE] | 390 nM |
| O=C(/C=C\c1ccc(F)cc1)Nc1cc(-c2ccc(Br)cc2)[nH]n1 | 640 nM |
| COc1ccc(/C=C\C(=O)Nc2cc(-c3ccccc3)[nH]n2)cc1 | 720 nM |
| O=C(/C=C\c1ccc(C(F)(F)F)cc1)Nc1cc(-c2ccccc2)[nH]n1 | 540 nM |
| Cc1ccc(-c2cc(NC(=O)/C=C/c3ccc([N+](=O)[O-])cc3)n[nH]2)cc1 | 840 nM |
| O=C(/C=C/c1ccc(Cl)cc1)Nc1cc(-c2ccc(Br)cc2)[nH]n1 | 770 nM |
| Cc1ccc(/C=C/C(=O)Nc2cc(-c3ccc(Br)cc3)[nH]n2)cc1 | 1170 nM |
| O=C(/C=C/c1ccc([N+](=O)[O-])cc1)Nc1cc(-c2ccccc2)[nH]n1 | 630 nM |
| Cc1ccc(-c2cc(NC(=O)/C=C/c3ccccc3)n[nH]2)cc1 | 1630 nM |
| O=C(/C=C/c1ccccc1)Nc1cc(-c2ccccc2)[nH]n1 | 1360 nM |

tested on: MCF7; assay: Induction of cell cycle arrest in human MCF7 cells assessed as accumulation at G0/G1 phase after 24 hrs by flow cytometry (reference value: 59.75%); assay type: functional; details: not given; how it was run: as §1

| Structure (SMILES) | Activity |
| --- | --- |
| COc1cc2c(c(OC)c1OC)-c1ccc(OC)c(=O)cc1[C@@H](NC(C)=O)CC2 [COLCHICINE] | 6.94% |

tested on: A549; assay: Antiproliferative activity against human A549 cells after 48 hrs by MTT assay; assay type: functional, cell-based; details: A549, 48 h; how it was run: as §2

| Structure (SMILES) | IC50 |
| --- | --- |
| COc1ccc(/C=C\c2cc(OC)c(OC)c(OC)c2)cc1O [COMBRETASTATIN A4] | 460 nM |
| Cc1ccc(-c2cc(NC(=O)/C=C/c3ccc(Br)cc3)n[nH]2)cc1 | 1590 nM |
| Cc1ccc(/C=C/C(=O)Nc2cc(-c3ccc(C)cc3)[nH]n2)cc1 | 1880 nM |
| COc1cc2c(c(OC)c1OC)-c1ccc(OC)c(=O)cc1[C@@H](NC(C)=O)CC2 [COLCHICINE] | 580 nM |
| O=C(/C=C\c1ccc(F)cc1)Nc1cc(-c2ccc(Br)cc2)[nH]n1 | 930 nM |
| COc1ccc(/C=C\C(=O)Nc2cc(-c3ccccc3)[nH]n2)cc1 | 1060 nM |
| O=C(/C=C\c1ccc(C(F)(F)F)cc1)Nc1cc(-c2ccccc2)[nH]n1 | 880 nM |
| Cc1ccc(-c2cc(NC(=O)/C=C/c3ccc([N+](=O)[O-])cc3)n[nH]2)cc1 | 1130 nM |
| O=C(/C=C/c1ccc(Cl)cc1)Nc1cc(-c2ccc(Br)cc2)[nH]n1 | 1210 nM |
| Cc1ccc(/C=C/C(=O)Nc2cc(-c3ccc(Br)cc3)[nH]n2)cc1 | 1620 nM |
| O=C(/C=C/c1ccc([N+](=O)[O-])cc1)Nc1cc(-c2ccccc2)[nH]n1 | 970 nM |
| Cc1ccc(-c2cc(NC(=O)/C=C/c3ccccc3)n[nH]2)cc1 | 1670 nM |
| O=C(/C=C/c1ccccc1)Nc1cc(-c2ccccc2)[nH]n1 | 1580 nM |

tested on: not listed separately; assay: Antiproliferative activity against mouse B16F10 cells after 48 hrs by MTT assay; assay type: functional, cell-based; details: B16-F10, 48 h; how it was run: as §2

| Structure (SMILES) | IC50 |
| --- | --- |
| COc1ccc(/C=C\c2cc(OC)c(OC)c(OC)c2)cc1O [COMBRETASTATIN A4] | 420 nM |
| Cc1ccc(-c2cc(NC(=O)/C=C/c3ccc(Br)cc3)n[nH]2)cc1 | 1570 nM |
| Cc1ccc(/C=C/C(=O)Nc2cc(-c3ccc(C)cc3)[nH]n2)cc1 | 1750 nM |
| COc1cc2c(c(OC)c1OC)-c1ccc(OC)c(=O)cc1[C@@H](NC(C)=O)CC2 [COLCHICINE] | 480 nM |
| O=C(/C=C\c1ccc(F)cc1)Nc1cc(-c2ccc(Br)cc2)[nH]n1 | 850 nM |
| COc1ccc(/C=C\C(=O)Nc2cc(-c3ccccc3)[nH]n2)cc1 | 950 nM |
| O=C(/C=C\c1ccc(C(F)(F)F)cc1)Nc1cc(-c2ccccc2)[nH]n1 | 640 nM |
| Cc1ccc(-c2cc(NC(=O)/C=C/c3ccc([N+](=O)[O-])cc3)n[nH]2)cc1 | 1320 nM |
| O=C(/C=C/c1ccc(Cl)cc1)Nc1cc(-c2ccc(Br)cc2)[nH]n1 | 1080 nM |
| Cc1ccc(/C=C/C(=O)Nc2cc(-c3ccc(Br)cc3)[nH]n2)cc1 | 1480 nM |
| O=C(/C=C/c1ccc([N+](=O)[O-])cc1)Nc1cc(-c2ccccc2)[nH]n1 | 720 nM |
| Cc1ccc(-c2cc(NC(=O)/C=C/c3ccccc3)n[nH]2)cc1 | 1680 nM |
| O=C(/C=C/c1ccccc1)Nc1cc(-c2ccccc2)[nH]n1 | 1560 nM |
